From PubChem
MrgX1 allo act: human MrgX1 positive allosteric modulation, primary screen; Q96LB2; MrgX1-HEK293, Fluo-4 calcium flux, FDSS; hits give high values; B-score at 10 µM; 310,000 tested, 0.63% active; AID 588675;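 active = plate-corrected calcium response at least 3 library SD above typical, normal starting fluorescence, not activating the receptor alone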;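 note: compound read alongside a low EC10 to EC30 dose of BAM8-22 agonist; peak minus trough fluorescence over baseline measured at the second addition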
Target sequence (Q96LB2 whole entry, looked up): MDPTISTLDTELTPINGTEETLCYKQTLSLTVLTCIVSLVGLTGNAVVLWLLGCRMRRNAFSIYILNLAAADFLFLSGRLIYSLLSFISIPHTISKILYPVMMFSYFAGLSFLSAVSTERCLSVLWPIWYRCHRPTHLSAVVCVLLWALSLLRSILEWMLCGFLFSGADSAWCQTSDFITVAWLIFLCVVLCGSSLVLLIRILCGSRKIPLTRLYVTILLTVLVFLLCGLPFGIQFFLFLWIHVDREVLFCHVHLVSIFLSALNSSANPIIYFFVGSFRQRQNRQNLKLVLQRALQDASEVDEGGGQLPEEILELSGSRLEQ
RGS4 block: human RGS4 inhibition | B-score at 10 µM | 310,000 tested, 0.45% active | P49798 | HEK293 M3R/RGS4 inducible, Fluo-4 calcium flux; hits give high values; triggered by carbachol at its EC20;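 active = B-score, a plate-corrected calcium signal, over three deviations above library mean, with baseline fluorescence within five deviations of library mean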;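 note: RGS4 expression induced by doxycycline in cells with stable M3 receptor; B-score is computed from the integrated fluorescence ratio over baseline after carbachol; higher B-score means a larger calcium signal and so more RGS4 inhibition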
Target sequence (P49798 whole entry, looked up): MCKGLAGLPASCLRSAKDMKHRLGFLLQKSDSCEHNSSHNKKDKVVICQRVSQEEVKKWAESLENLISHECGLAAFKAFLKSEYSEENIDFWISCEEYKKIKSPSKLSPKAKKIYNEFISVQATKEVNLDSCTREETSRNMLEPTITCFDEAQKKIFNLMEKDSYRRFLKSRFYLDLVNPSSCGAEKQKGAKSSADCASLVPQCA
RGS4 act: potentiators or activators of RGS4. HEK293 M3R/inducible RGS4, carbachol calcium flux Fluo4; hits give low values. B-score at 10 µM. 310,000 tested, 0.92% active. AID 463111;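 active = B-score of the integrated calcium signal more than 4 SD below the library mean, with starting fluorescence not abnormally high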;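 note: negative B-score means reduced calcium response which marks RGS4 activation or potentiation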
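Also added: carbachol at ECmax as muscarinic agonist stimulus; Assay system: HEK293 cells with stable M3R and inducible RGS4; Timing: overnight RGS4 induction, 30 min dye load 37 °C, 20 min compound RT; Measured by: Fluo4-AM (2 µM) calcium-flux fluorescence, kinetic read.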
MrgX1 ag: human MrgX1 receptor agonism, primary screen; MrgX1-HEK293 cells, Fluo-4 calcium fluorescence, agonist mode; hits give high values; B-score at 10 µM; 310,000 tested, 0.44% active;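 active = calcium response B-score plate-corrected fluorescence ratio at least 3 library SD, with starting fluorescence B-score inside 5 SD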
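Test system: Stable human MrgX1 HEK293 cell line | Schedule: Overnight plating before 1 h dye loading | Read-out basis: Baseline-normalised fluorescence change ratio, B-scored | Detection: Kinetic calcium dye fluorescence, Fluo-4 NW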
MrgX1 antagonist: human MrgX1 receptor antagonism, primary screen; B-score at 10 µM; MRGX1-HEK293 calcium flux, Fluo-4, BAM8-22 antagonism; hits give low values; 310,000 tested, 1.3% active; Q96LB2;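 active = calcium-response B-score plate-corrected more than 3 library SD below zero, starting fluorescence within 5 deviations, no agonist response on first addition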;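 note: peak minus trough fluorescence over baseline after final BAM8-22 challenge near maximal dose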
MrgX1 antag conf: reconfirmed antagonist of human MrgX1 receptor signaling; remaining BAM8-22 calcium response % of control (hits give low values), % at 10 µM; 2,300 tested, 19% active; shares compounds with MrgX1 antagonist; MrgX1-HEK293, BAM8-22 calcium flux, Fluo-4; hits give low values;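 active = remaining agonist calcium response no higher than 100% minus 3 SD of agonist-only control wells, with starting fluorescence near control levels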;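 note: agonist BAM8-22 given at a near maximal EC90 to ECmax level; peak minus minimum fluorescence divided by baseline after agonist addition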
HEK293 Ca flux: counter-screen for MrgX1 antagonists: effect in parental HEK293 cells; shares compounds with MrgX1 antagonist; fluorescence ratio F(max-min)/F0 at 10 µM; AID 624111; 4,000 tested, 2% active; Fluo-4 calcium fluorescence, FDSS;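 active = duplicate-averaged calcium fluorescence ratio at least three times the standard deviation of buffer wells, a nonspecific response in parental cells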
HEK293 Ca counter: MrgX1 allosteric activator counter-screen hit in parental HEK293 cells; fluorescence ratio F(max-min)/F0 at 10 µM; parental HEK293 calcium flux, Fluo-4 fluorescence ratio; hits give high values; shares compounds with MrgX1 antagonist; 4,000 tested, 0.4% active;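 active = calcium fluorescence ratio, averaged over duplicates, at least 3 SD of the buffer-well ratio, meaning a nonspecific response in receptor-free cells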;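 note: untransfected parental HEK293 lacking MrgX1 used as counterscreen for MrgX1 allosteric activators; fluorescence change taken during the second addition on a kinetic imager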
HEK293 Ca cntr2: counter-screen for MrgX1 activators: effect in parental HEK293 cells | 4,000 tested, 8.7% active | shares compounds with MrgX1 antagonist | Fluo-4 calcium fluorescence (FDSS); hits give high values | fluorescence ratio F(max-min)/F0 at 10 µM;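 active = calcium fluorescence ratio at least three times the spread of buffer wells, meaning a non-specific response in parental cells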
Of the large screens only hits and unclear results are named; the others gave an inactive call (follow-up assays come after a bar, where shown). A selection: hits, their analogues and other compounds. The true share with any hit is near 3.5%.

CCOC(=O)N1CCN(C(=O)CCN2C(=O)COc3ccc(C)cc32)CC1	MrgX1 antagonist -6 | MrgX1 antag conf inactive | HEK293 Ca flux inactive | HEK293 Ca counter inactive | HEK293 Ca cntr2 inactive
COCCCNc1oc(COc2ccc(Cl)cc2Cl)nc1C#N	none
CCCn1nc2cc(C(=O)NCc3ccc(OC)cc3)ccc2c1OCC	MrgX1 antagonist -5 | MrgX1 antag conf inactive | HEK293 Ca flux inactive | HEK293 Ca counter inactive | HEK293 Ca cntr2 inactive
CCc1cccc(C)c1NC(=S)NCc1ccc2[nH]c(C)cc2c1	MrgX1 antagonist -9.1 | MrgX1 antag conf inactive | HEK293 Ca flux inactive | HEK293 Ca counter inactive | HEK293 Ca cntr2 inactive
O=C(Nc1ccccc1F)c1ccc(C(=O)c2ccccc2)cc1	MrgX1 antagonist -5.6 | MrgX1 antag conf 84% | HEK293 Ca flux inactive | HEK293 Ca counter inactive | HEK293 Ca cntr2 inactive
O=C(CS(=O)(=O)Cc1ccccc1)Nc1nc2c(s1)CCCC2	none
O=C(CN1CCC(C(=O)c2cccc(Cl)c2)CC1)Nc1ccc(C(=O)O)cc1	none
O=C(Nc1ccc(F)cc1)Nc1cc(OCC(F)(F)F)cc(OCC(F)(F)F)c1	MrgX1 antagonist -6 | MrgX1 antag conf 62% | HEK293 Ca flux inactive | HEK293 Ca counter inactive | HEK293 Ca cntr2 inactive
CCSc1nc2cc(OC)c(OC)cc2c(=O)n1CC	MrgX1 antagonist -4.78 | MrgX1 antag conf inactive | HEK293 Ca flux inactive | HEK293 Ca counter inactive | HEK293 Ca cntr2 inactive
COc1ccc(N2CC(C(=O)Nc3ccccc3N3CCCC3)CC2=O)c(OC)c1 (stereo not drawn)	MrgX1 antagonist -5.8 | MrgX1 antag conf inactive | HEK293 Ca flux inactive | HEK293 Ca counter inactive | HEK293 Ca cntr2 inactive
CCCCN1CC[C@H]2C=CC[C@@H](C(=O)NCCc3ccccc3)[C@H]2C1=O	MrgX1 antagonist -6.1 | MrgX1 antag conf inactive | HEK293 Ca flux inactive | HEK293 Ca counter inactive | HEK293 Ca cntr2 inactive
COc1ccc(NC(=O)CSc2nc(=O)n(CCN(C)C)c3c2CCCC3)cc1OC	MrgX1 antagonist -5.62 | MrgX1 antag conf inactive | HEK293 Ca flux inactive | HEK293 Ca counter inactive | HEK293 Ca cntr2 inactive
Cc1cc(NC(=O)C(C)SCC(=O)Nc2ccccc2N2CCCC2)no1 (stereo not drawn)	MrgX1 antagonist -11.4 | MrgX1 antag conf 75.6% | HEK293 Ca flux inactive | HEK293 Ca counter inactive | HEK293 Ca cntr2 inactive
CC1C(=O)NN=C1C(=O)N/N=C/c1cccs1 (stereo not drawn)	MrgX1 antagonist -11 | MrgX1 antag conf inactive | HEK293 Ca flux inactive | HEK293 Ca counter inactive | HEK293 Ca cntr2 inactive
COc1cccc(N=C2NC(=O)/C(=C/c3cc([N+](=O)[O-])ccc3O)S2)c1	MrgX1 antagonist -11.1 | MrgX1 antag conf inactive | HEK293 Ca flux inactive | HEK293 Ca counter inactive | HEK293 Ca cntr2 inactive
COc1ccc(Cl)cc1S(=O)(=O)NCc1cccnc1	MrgX1 antagonist -5.7 | MrgX1 antag conf inactive | HEK293 Ca flux inactive | HEK293 Ca counter inactive | HEK293 Ca cntr2 inactive
O=C(Nc1ccc(Br)cc1)Nc1ccccc1F	none
CC(=O)Nc1cccc(NC(=O)CSc2nnc3ccc(-c4ccncc4)nn23)c1	none
COc1ccc(CNC(=O)COC(=O)Cc2ccsc2)cc1	MrgX1 antagonist -4.5 | MrgX1 antag conf inactive | HEK293 Ca flux inactive | HEK293 Ca counter inactive | HEK293 Ca cntr2 inactive
CC(=O)COc1ncnc2c(Cl)cc(Cl)cc12	MrgX1 antagonist -4.93 | MrgX1 antag conf inactive | HEK293 Ca flux inactive | HEK293 Ca counter inactive | HEK293 Ca cntr2 inactive
Cc1ccc(C(C(=O)NC2CCCCC2)N2CCCC2)cc1 (stereo not drawn)	none
CC(=O)Nc1ccc(NCN2C(=O)[C@@H]3[C@H]4CC[C@H](C4)[C@@H]3C2=O)cc1	none
CCOC(=O)c1cnc(-n2nc(C)cc2C)nc1Nc1ccc(OC)cc1	none
